For data set [1], the system named is PC-12. Put plainly: Neuroprotective activity against H2O2-induced cell damage in rat PC12 cells assessed as cell viability at 20 uM after 24 hrs by MTT assay (reference value: 46 +/- 4.12 %). Format: functional. The note with it: read-out: Activity.
Data set [2] concerns PC-12. As to the kind of experiment: Cytoprotective activity against H2O2-induced neurotoxicity in rat PC12 cells assessed as reduction in LDH release at 5 to 20 uM preincubated for 24 hrs followed by H2O2 treatment by LDH assay. Format: functional, cell-based. Particulars: dose 5-20 µM. The procedure, abridged: (§1)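 PC12 cells pretreated with compound (5, 10, 20 μM) for 24 h, then H₂O₂ or 6-OHDA; membrane damage read as LDH leakage; mean ± SD of three independent experiments.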

In data set [3] the test system is PC-12. As to the kind of experiment: Cytoprotective activity against 6-OHDA-induced neurotoxicity in rat PC12 cells assessed as reduction in LDH release at 5 to 20 uM preincubated for 24 hrs followed by 6-OHDA treatment by LDH assay. Format: functional, cell-based. Particulars: dose 5-20 µM. Put shortly:
as §1

In data set [4] the test system is PC-12. As to the kind of experiment: Protection against 6-OHDA-induced oxidative damage in rat PC12 cells assessed as intracellular ROS level by measuring mean fluorescence intensity at 5 uM pretreated with compound followed by 6-OHDA stimulation by DCFH-DA staining based flow cytometry (reference value: 26327.34). The format is functional.
For data set [5], the system named is PC-12. As to the kind of experiment: Protection against 6-OHDA-induced mitochondrial dysfunction in rat PC12 cells assessed as change in mitochondrial membrane potential loss at 10 uM pretreated with compound followed by 6-OHDA addition by JC-1 staining based flow cytometry (reference value: 26.8 %). Format: functional. Put shortly:
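Mitochondrial membrane potential in PC12 cells pretreated with compound (5, 10, 20 μM), then exposed to H₂O₂ (200 μM) or 6-OHDA (150 μM). JC-1 staining, red-to-green fluorescence shift read by flow cytometry. Mean ± SD, n = 3.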

Data set [6] has as its system PC-12. Put plainly: Protection against H2O2-induced apoptosis in rat PC12 cells assessed as late apoptotic cells at 5 uM incubated for 24 hrs by annexin V FITC/propidium iodide staining based flow cytometry (reference value: 16.2 %). Format: functional.
Data set [7] relates to PC-12. Put plainly: Protection against H2O2-induced apoptosis in rat PC12 cells assessed as viable cells at 10 uM incubated for 24 hrs by annexin V FITC/propidium iodide staining based flow cytometry (reference value: 79.3 %). Format: functional. The note with it: read-out: Activity.
The test system of data set [8] is PC-12. As to the kind of experiment: Protection against H2O2-induced apoptosis in rat PC12 cells assessed as late apoptotic cells at 10 uM incubated for 24 hrs by annexin V FITC/propidium iodide staining based flow cytometry (reference value: 16.2 %). Format: functional.
The test system of data set [9] is PC-12. Put plainly: Protection against H2O2-induced apoptosis in rat PC12 cells assessed as necrotic cells at 10 uM incubated for 24 hrs by annexin V FITC/propidium iodide staining based flow cytometry (reference value: 0.6 %). The format is functional.
The test system of data set [10] is PC-12. As to the kind of experiment: Protection against H2O2-induced apoptosis in rat PC12 cells assessed as necrotic cells at 20 uM incubated for 24 hrs by annexin V FITC/propidium iodide staining based flow cytometry (reference value: 0.6 %). Format: functional.
The subject of data set [11] is PC-12. Put plainly: Protection against 6-OHDA-induced apoptosis in rat PC12 cells assessed as viable cells at 5 uM incubated for 24 hrs by annexin V FITC/propidium iodide staining based flow cytometry (reference value: 72.0 %). The format is functional. Particulars: read-out: Activity.
Data set [12] has as its system PC-12. Put plainly: Protection against 6-OHDA-induced apoptosis in rat PC12 cells assessed as early apoptotic cells at 10 uM incubated for 24 hrs by annexin V FITC/propidium iodide staining based flow cytometry (reference value: 19.2 %). The format is functional.
In data set [13] the target is T1, Nuclear factor erythroid 2-related factor 2 (Rattus norvegicus) (UniProt O54968).
T1 sequence (whole entry): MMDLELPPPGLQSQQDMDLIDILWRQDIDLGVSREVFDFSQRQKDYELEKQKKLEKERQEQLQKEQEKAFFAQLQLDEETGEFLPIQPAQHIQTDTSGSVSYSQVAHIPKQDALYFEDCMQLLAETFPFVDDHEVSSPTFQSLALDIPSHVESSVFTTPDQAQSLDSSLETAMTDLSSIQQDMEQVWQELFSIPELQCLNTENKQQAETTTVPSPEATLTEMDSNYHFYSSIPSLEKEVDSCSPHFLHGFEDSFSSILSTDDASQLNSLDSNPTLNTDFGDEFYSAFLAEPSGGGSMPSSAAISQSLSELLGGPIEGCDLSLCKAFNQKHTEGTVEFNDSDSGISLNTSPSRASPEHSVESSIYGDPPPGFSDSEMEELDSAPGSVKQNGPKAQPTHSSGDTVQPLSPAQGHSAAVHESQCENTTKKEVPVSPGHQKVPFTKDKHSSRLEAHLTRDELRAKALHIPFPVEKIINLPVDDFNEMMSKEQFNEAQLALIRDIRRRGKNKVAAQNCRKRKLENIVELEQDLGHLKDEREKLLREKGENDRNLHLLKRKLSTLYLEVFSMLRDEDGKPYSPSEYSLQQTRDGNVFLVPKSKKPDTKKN
Put plainly: Activation of Nrf2 in rat PC12 cells assessed as increase in Nrf2 protein level at 20 uM after 3 hrs by Western blot analysis. The format is cell-based. Particulars: PC-12, filed as activator.

The target in data set [14] is T1, Nuclear factor erythroid 2-related factor 2 (Rattus norvegicus). As to the kind of experiment: Activation of Nrf2 in rat PC12 cells assessed as increase in GCLM protein level at 20 uM after 12 hrs by Western blot analysis. Format: cell-based. The note with it: PC-12, filed as activator.
In data set [15] the target is T2, Nuclear factor erythroid 2-related factor 2 (Mus musculus) (UniProt Q60795).
T2 sequence (whole entry): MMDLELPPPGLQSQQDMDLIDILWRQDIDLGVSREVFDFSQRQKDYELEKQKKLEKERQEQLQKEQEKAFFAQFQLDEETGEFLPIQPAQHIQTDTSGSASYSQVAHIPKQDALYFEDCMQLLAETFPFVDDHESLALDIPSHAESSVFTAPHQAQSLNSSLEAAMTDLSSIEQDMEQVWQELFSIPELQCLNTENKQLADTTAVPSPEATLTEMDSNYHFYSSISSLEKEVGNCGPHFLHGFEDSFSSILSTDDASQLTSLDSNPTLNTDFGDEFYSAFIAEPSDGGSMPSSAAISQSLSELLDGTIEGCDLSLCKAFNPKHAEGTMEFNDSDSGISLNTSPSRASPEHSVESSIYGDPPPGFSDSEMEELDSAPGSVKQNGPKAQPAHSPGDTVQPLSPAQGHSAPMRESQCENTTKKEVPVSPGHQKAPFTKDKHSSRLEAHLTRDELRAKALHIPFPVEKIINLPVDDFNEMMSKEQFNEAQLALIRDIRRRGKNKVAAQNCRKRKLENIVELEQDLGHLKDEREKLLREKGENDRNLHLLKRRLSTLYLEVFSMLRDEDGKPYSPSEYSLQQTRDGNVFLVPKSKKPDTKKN
As to the kind of experiment: Activation of Nrf2 in mouse BV2 cells assessed as upregulation of Nrf2 protein expression after 24 hrs by Western blot analysis. Format: cell-based. The note with it: BV-2, filed as activator, dose 5-20 µM. Put shortly: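 BV2 microglia exposed to compound for 24 h over a concentration series; Nrf2, NQO1, HO-1, TrxR1, GCLM and GCLC protein levels read by Western blot.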

Data set [16] in a line: Effective permeability of compound by PAMPA-BBB assay. Format: ADME. Particulars: read-out: Peff.
In the next data set the test system is BV-2. As to the kind of experiment: Antiinflammatory activity in mouse BV2 cells transfected with control siRNA assessed as inhibition of LPS-induced IL-6 production at 20 uM pretreated with compound followed by LPS stimulation for 18 hrs.

The source made the active and inactive calls. No cut-off for these calls is given here.

`CCN(C)C(=O)N1CCN(C(=O)/C=C/c2ccc(F)cc2)C1=O`: the viability at 20 µM in the data set with PC-12 [1] turned out to be 75%. Moreover, the outcome (in the data set on PC-12 [2]; in the data set with PC-12 [3]; in [13]; in data set [14]; with BV-2) was Active. Further, the Flu intensity with PC-12 [4] was 18168.07. Further, the Activity with PC-12 [5] stood at 16.3%; in the data set with PC-12 [6], 9.9%; with PC-12 [8], 5.3%; with PC-12 [9], 0.2%; in the data set on PC-12 [10] it was 0.3%; in the data set with PC-12 [12], 7.4%. Further, the Activity entry in data set [15] is “Dose-dependent effect”. The viability at 10 µM in the data set on PC-12 [7] turned out to be 92.4%. The viability at 5 µM in the data set on PC-12 [11] was 81.5%. In addition, the Papp in data set [16] was found to be 6.78 ×10⁻⁶ cm/s.

These data come from ChEMBL document CHEMBL4732088, “Identification and optimization of piperlongumine analogues as potential antioxidant and anti-inflammatory agents via activation of Nrf2” (Eur J Med Chem, 2021).
